The source of these data is ChEMBL document CHEMBL3627693, “Novel aminotetrazole derivatives as selective STAT3 non-peptide inhibitors” (Eur J Med Chem, 2015).

Activity calls are given as the source filed them. No cut-off for these calls is given here.

For experiment [1], the target named is T1, Signal transducer and activator of transcription 3 (Homo sapiens, UniProt P40763). Kind of experiment: Inhibition of STAT3 (unknown origin) expressed in Oncostatin M induced human HeLa cells at 50 uM incubated for 1 hr by luciferase reporter gene assay. The experiment is classed as cell-based. A general note: In a reporter assay the amount or activity of a reporter protein is the signal.

Experiment [2] has as its target T2, Signal transducer and activator of transcription 1-alpha/beta (Homo sapiens) (UniProt P42224).
T2 sequence (whole entry): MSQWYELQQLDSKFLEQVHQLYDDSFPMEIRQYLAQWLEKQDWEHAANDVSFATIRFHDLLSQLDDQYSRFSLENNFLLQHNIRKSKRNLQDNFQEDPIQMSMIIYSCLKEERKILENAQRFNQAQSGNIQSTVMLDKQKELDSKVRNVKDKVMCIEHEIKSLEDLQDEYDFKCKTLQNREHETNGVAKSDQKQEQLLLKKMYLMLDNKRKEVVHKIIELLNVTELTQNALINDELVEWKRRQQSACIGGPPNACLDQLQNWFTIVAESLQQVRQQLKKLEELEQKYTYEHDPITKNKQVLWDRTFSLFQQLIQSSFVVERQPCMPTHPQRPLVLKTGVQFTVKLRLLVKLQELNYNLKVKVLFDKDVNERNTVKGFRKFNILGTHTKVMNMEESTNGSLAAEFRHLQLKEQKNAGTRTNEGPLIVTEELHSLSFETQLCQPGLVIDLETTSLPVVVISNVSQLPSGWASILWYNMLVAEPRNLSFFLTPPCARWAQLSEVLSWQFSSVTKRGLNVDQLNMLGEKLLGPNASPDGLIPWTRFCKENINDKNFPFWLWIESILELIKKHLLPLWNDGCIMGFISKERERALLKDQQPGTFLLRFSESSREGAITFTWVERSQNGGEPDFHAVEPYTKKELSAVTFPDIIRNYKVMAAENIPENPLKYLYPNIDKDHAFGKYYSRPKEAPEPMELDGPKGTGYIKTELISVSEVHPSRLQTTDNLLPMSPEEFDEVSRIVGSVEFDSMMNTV
Kind of experiment: Inhibition of STAT1 (unknown origin) expressed in IFN-gamma induced human HeLa cells at 50 uM incubated for 1 hr by luciferase reporter gene assay. It counts as cell-based.

The target of experiment [3] is T1, Signal transducer and activator of transcription 3. Kind of experiment: Displacement of fluorescent peptide 5-FAM-G(pTyr)LPQTV-CONH2 from GST-tagged full-length human STAT3 preincubated for 60 mins followed by fluorescent peptide addition measured after 30 mins by fluorescence polarization assay. The method in brief: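 Full-length GST-STAT3 (100 nM) preincubated 60 min at room temperature with compound at various concentrations or vehicle, in 50 mM NaCl, 10 mM Hepes pH 7.5, 1 mM EDTA, 0.01% Triton X-100, 2 mM DTT. Labelled peptide then added to 10 nM final, 30 min room temperature. FP read with excitation 480, emission 535 (P and S pol).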
On the technique in general: Fluorescence polarisation rises when a labelled molecule tumbles more slowly, as on binding a larger partner.

T1 sequence (P40763 whole entry): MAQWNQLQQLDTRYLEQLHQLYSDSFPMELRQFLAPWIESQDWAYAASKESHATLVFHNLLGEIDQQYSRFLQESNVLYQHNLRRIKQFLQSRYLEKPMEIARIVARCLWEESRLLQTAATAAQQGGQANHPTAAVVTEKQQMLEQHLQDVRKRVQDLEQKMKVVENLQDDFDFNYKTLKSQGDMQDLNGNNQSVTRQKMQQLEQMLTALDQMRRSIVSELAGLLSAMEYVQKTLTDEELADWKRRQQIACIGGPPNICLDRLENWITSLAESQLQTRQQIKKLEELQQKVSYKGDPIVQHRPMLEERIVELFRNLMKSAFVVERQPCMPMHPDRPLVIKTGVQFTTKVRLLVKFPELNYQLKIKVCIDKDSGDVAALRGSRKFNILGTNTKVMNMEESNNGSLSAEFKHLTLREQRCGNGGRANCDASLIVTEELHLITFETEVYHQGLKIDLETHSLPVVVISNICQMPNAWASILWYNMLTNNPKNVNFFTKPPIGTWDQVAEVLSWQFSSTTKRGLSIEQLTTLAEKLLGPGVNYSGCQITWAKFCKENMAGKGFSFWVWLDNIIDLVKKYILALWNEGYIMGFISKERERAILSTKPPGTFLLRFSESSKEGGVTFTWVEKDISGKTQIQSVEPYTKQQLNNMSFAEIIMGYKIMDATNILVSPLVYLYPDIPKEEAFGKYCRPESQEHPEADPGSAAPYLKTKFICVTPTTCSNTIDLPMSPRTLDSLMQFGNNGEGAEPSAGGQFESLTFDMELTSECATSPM

In the case of `COc1cc(CNc2nn[nH]n2)cc(Cl)c1OCc1ccc(C(C)(C)C)cc1`, the inhibition (as a rule, the relative decrease from the control value, in per cent) in experiment [1] was 11.9%; in experiment [2], 0%. As to `COc1ccc([N+](=O)[O-])cc1COc1c(Cl)cc(CNc2nn[nH]n2)cc1OC`, the values for the inhibition in experiment [1] and in experiment [2] were 20.4% and 0%, respectively. Regarding `COc1cc(CNc2nn[nH]n2)cc(Cl)c1OCc1cccc(C(N)=O)c1`, the figures for the inhibition in experiment [1] and in experiment [2] were 15.9% and 15%, respectively. As for `COc1cc(CNc2nn[nH]n2)cc(Cl)c1OCc1ccc(C#N)cc1`, the inhibition is 37.4% in experiment [1] and 13.2% in experiment [2].

As for `COc1cc(CNc2nn[nH]n2)cc(Cl)c1OCc1cccc([N+](=O)[O-])c1`, the outcome in experiment [3] was Active. Moreover, the figures for the inhibition in experiment [1] and in experiment [2] were 40.1% and 9.2%, respectively.

Consider `COc1cc(CNc2nn[nH]n2)cc(Cl)c1OCc1ccc(OC2CCOCC2)cc1`, for which the inhibition in experiment [1] worked out at 4.1%; in experiment [2], 0%. On to `COc1cc(CNc2nn[nH]n2)cc(I)c1OCc1ccc(C)cc1`, for which the inhibition was found to be 62.7% in experiment [1] and 16.5% in experiment [2]. On the same counts, the results for `COc1cc(CNc2nn[nH]n2)cc(Cl)c1OCc1ccc(-n2nc(C)cc2C)cc1` are 2.6% and 13.9%.

Consider `COc1cc(CNc2nn[nH]n2)cc([N+](=O)[O-])c1OCc1ccc([N+](=O)[O-])cc1`, for which the inhibition came to 36% in experiment [1] and 6.4% in experiment [2]. On the same counts, the results for `COc1cc(CNc2nn[nH]n2)cc(Cl)c1OCc1ccc(-c2csc(C)n2)cc1` are 0% and 0%. As to `COc1cc(CNc2nn[nH]n2)cc(Br)c1OCc1ccc([N+](=O)[O-])cc1`, the inhibition came out at 48% in experiment [1] and 0% in experiment [2]. The corresponding values for `O=[N+]([O-])c1ccc(COc2c(O)cc(CNc3nn[nH]n3)cc2Cl)cc1` are 25.3% and 0.6%.

`CCCCCCCCCOc1cc(COc2c(Cl)cc(CNc3nn[nH]n3)cc2OC)ccc1[N+](=O)[O-]`: the inhibition in experiment [1] is 82.7%; in experiment [2] it was 72.9%.

As to `COc1cc(CC(C(=O)O)c2nn[nH]n2)cc(Cl)c1OCc1ccc(C)cc1` (centres undefined), the inhibition turned out to be 40.2% in experiment [1] and 12.9% in experiment [2]. Turning to `COc1cc(CNc2nn[nH]n2)cc(Cl)c1OCc1cccc(-c2ccccc2)c1`, the inhibition in experiment [1] amounted to 8.2%; in experiment [2] it was 0%. With `COc1cc(CNc2nn[nH]n2)cc(Cl)c1OCc1ccc(SC)cc1`, the inhibition amounted to 0% in experiment [1] and 9.7% in experiment [2]. With `COc1cc(CNc2nn[nH]n2)ccc1OCc1c(Cl)cccc1Cl`, the inhibition entry in experiment [1] is “Active”. Turning to `COc1c(OCc2ccc([N+](=O)[O-])cc2)c(Cl)cc(CNc2nn[nH]n2)c1[N+](=O)[O-]`, the values for the inhibition in experiment [1] and in experiment [2] were 19.6% and 16.5%, respectively. On the same counts, the results for `Clc1cc(CNc2nn[nH]n2)cc(OCCCc2ccccc2)c1OCc1ccccc1` are 26.9% and 11.1%. Consider `COc1cc(CNc2nn[nH]n2)cc(Cl)c1OCc1cccc(C(=O)O)c1`, for which the inhibition in experiment [1] turned out to be 36.9%; in experiment [2], 10%. `Oc1cc(CNc2nn[nH]n2)cc(Cl)c1OCc1ccccc1`: the inhibition in experiment [1] amounted to 30.8%; in experiment [2], 20.4%. Turning to `COc1cc(CN2C(=O)c3ccccc3C2=O)cc(Cl)c1OCc1ccc([N+](=O)[O-])cc1`, the inhibition was found to be 95.9% in experiment [1] and 44.5% in experiment [2]. Turning to `CCCCCCOc1cc(COc2c(Cl)cc(CNc3nn[nH]n3)cc2OC)ccc1[N+](=O)[O-]`, the inhibition was found to be 60.1% in experiment [1] and 59.3% in experiment [2]. Turning to `COc1cc(CNc2nn[nH]n2)cc(Cl)c1OC(C)c1ccccc1` (centres undefined), the inhibition in experiment [1] and in experiment [2] was 0% throughout. Consider `COC(=O)c1cccc(COc2c(Cl)cc(CNc3nn[nH]n3)cc2OC)c1`, for which the inhibition was 49.2% in experiment [1] and 0% in experiment [2]. Consider `COc1cc(CNc2nn[nH]n2)cc(OC)c1OCc1ccc([N+](=O)[O-])cc1`, for which the results for the inhibition in experiment [1] and in experiment [2] were 45.1% and 19.2%, respectively. On to `CCOc1cc(CNc2nn[nH]n2)cc(I)c1OCc1ccc([N+](=O)[O-])cc1`, for which the inhibition worked out at 32.4% in experiment [1] and 15.1% in experiment [2]. As to `COc1cc(CNc2nn[nH]n2)cc(Cl)c1OCc1ccc([N+](=O)[O-])cc1[N+](=O)[O-]`, in experiment [1], the inhibition came out at 40.1%. For the compound `CCc1cc2c(cc1COc1c(Cl)cc(CNc3nn[nH]n3)cc1OC)C(C)(C)CCC2(C)C`, the inhibition came to 77% in experiment [1] and 72.7% in experiment [2]. As to `COc1cc(CNc2nn[nH]n2)ccc1OCc1ccc(C)cc1`, the inhibition is 43% in experiment [1] and 0% in experiment [2].

Consider `CC1CCc2c(sc3ncn(Cc4ccc(C(=O)O)cc4)c(=O)c23)C1` (centres undefined), for which the inhibition result in experiment [1] was “Active”. For `CC(C)COC(=O)CN1C(=O)S/C(=C\c2ccc(C(=O)O)cc2)C1=O`, the inhibition entry in experiment [1] was “Active”. Consider `COC(=O)c1ccc(COc2c(Cl)cc(CNc3nn[nH]n3)cc2OC)cc1`, for which the inhibition in experiment [1] turned out to be 51.5%; in experiment [2], 0%. Regarding `COc1cc(CNc2nn[nH]n2)cc(Cl)c1OCc1ccc(C(F)(F)F)cc1`, the inhibition came out at 48.5% in experiment [1] and 11.5% in experiment [2]. On the same counts, the results for `COc1cc(CN(CC(=O)O)Cc2cc(Cl)c(OCc3ccc(C)cc3)c(OC)c2)cc(Cl)c1OCc1ccc(C)cc1` are 54.7% and 46%. On the same counts, the results for `CCCOc1cc(COc2c(Cl)cc(CNc3nn[nH]n3)cc2OC)ccc1[N+](=O)[O-]` are 38.3% and 2.8%. With `COc1cc(CNc2nn[nH]n2)cc(Cl)c1OCc1ccc(C(=O)O)cc1`, the inhibition turned out to be 41.1% in experiment [1] and 12.9% in experiment [2]. For the compound `COc1cc(CNc2nn[nH]n2)cc(Cl)c1OCc1cccc(COc2ccccc2)c1`, the inhibition in experiment [1] came to 0.7%; in experiment [2], 0%. Regarding `O=C(O)c1ccc(NC(=O)C2CC(=O)N(CCc3ccccc3)/C(=N/c3ccccc3)S2)cc1` (centres undefined), the inhibition entry in experiment [1] is “Active”. For the compound `COc1cc(CC(C(=O)O)C(=O)O)cc(Cl)c1OCc1ccc(C)cc1`, the results for the inhibition in experiment [1] and in experiment [2] were 14.8% and 24.5%, respectively. With `COc1cc(CNc2nn[nH]n2)cc(Cl)c1OCc1ccc(C(N)=O)cc1`, the results for the inhibition in experiment [1] and in experiment [2] were 25.7% and 9.5%, respectively. As for `COc1cc(CNc2nn[nH]n2)cc(Cl)c1OCc1ccc(Cl)cc1`, the inhibition in experiment [1] worked out at 37.6%; in experiment [2], 4.4%. Turning to `COc1cc(CNc2nn[nH]n2)cc(Cl)c1OCc1ccccc1[N+](=O)[O-]`, the values for the inhibition in experiment [1] and in experiment [2] were 31% and 1.1%, respectively. With `COc1cc(CNc2nn[nH]n2)cc(Cl)c1OCc1ccc(OC(F)(F)F)cc1`, the inhibition in experiment [1] was 51.1%; in experiment [2] it was 11.7%. With `C=CCN1C(=O)C(CC(=O)Nc2ccc(C(=O)O)cc2)S/C1=N/c1cccc(Cl)c1` (centres undefined), in experiment [1], the inhibition result is “Active”. For the compound `C[C@@H]1CC(=O)c2c(ccc3c2C(=O)c2cccc(O)c2C3=O)C1`, the results for the inhibition in experiment [1] and in experiment [2] were 71% and 13.1%, respectively. `COc1cc(CNc2nn[nH]n2)cc(Cl)c1OCc1ccc(F)cc1`: the inhibition came out at 50.7% in experiment [1] and 1.2% in experiment [2]. In the case of `COc1cc(CC(c2nn[nH]n2)c2nn[nH]n2)cc(Cl)c1OCc1ccc(C)cc1`, the inhibition in experiment [1] is 38.6%; in experiment [2], 17.7%. The corresponding values for `COc1cc(CNc2nn[nH]n2)cc(Cl)c1OCc1ccc(-c2nccs2)cc1` are 0% and 0%. Regarding `COc1cc(CO)cc(Cl)c1OCc1ccc([N+](=O)[O-])cc1`, the inhibition in experiment [1] was found to be 66.4%; in experiment [2] it was 43.6%. Regarding `COc1cc(CCc2nn[nH]n2)cc(Cl)c1OCc1ccc(C)cc1`, the inhibition in experiment [1] stood at 32.8%; in experiment [2], 0%. Turning to `CCOc1cc(CNc2nn[nH]n2)cc(Cl)c1OCc1ccc([N+](=O)[O-])cc1`, the values for the inhibition in experiment [1] and in experiment [2] were 20.4% and 34.8%, respectively. For `COc1cc(CNc2nn[nH]n2)cc(Br)c1OCc1ccc(C)cc1`, the inhibition turned out to be 58.8% in experiment [1] and 11.8% in experiment [2]. As for `COC(=O)Cc1c(C)c2ccc(OCc3nn[nH]n3)cc2oc1=O`, the inhibition entry in experiment [1] was “Active”. `COc1cc(CNc2nn[nH]n2)cc(I)c1OCc1ccc([N+](=O)[O-])cc1`: the inhibition in experiment [1] is 52.1%; in experiment [2], 0%.
